Wee1 degr inh: inhibitors of human Wee1 degradation. P30291. HeLa Luc-Wee1K328M stability, luciferase luminescence; 100% = proteasome inhibitor MG132 effect. reporter increase, % at 5 µM. actives 1.2% (n = 220,000). AID 1321;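 active = activation above the mean of all tested compounds plus 3 SD, set per screening run, cut at about 8.8% in these data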;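 also: cells exposed to compound for 20 h before luminescence read; 0% = DMSO alone and 100% = MG132 at 30 µM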
AI-2 QS modul: Vibrio harveyi AI-2 quorum sensing modulation. activity change, % at 7.5 µM. Vibrio harveyi JMH597 AI-2 luminescence/OD600 ratio, 9 h; active compounds read low; strain lacks LuxN and CqsS sensors; 0 = neutral-control median. actives 0.4% (n = 300,000). AID 2094; in the data active = activity change below about -75%, passing the limit was not always enough; inconclusive = no clear call, values can overlap the other calls;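 also: luminescence divided by OD600 gain over 9 h not by final OD600 alone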
RanGTP-Imp inh: disruptors of Ran-importin-beta complex formation – biochemical, FRET, CFP-Ran, YFP-importin-beta, homogeneous, primary screen. inhibition, % (concentration not given with the values). actives 1.1% (n = 300,000). AID 2216. cell-free CFP-Ran/YFP-importin-beta FRET ratio;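 active = more than half of the replicate wells show a fall in the fluorescence ratio signal beyond about 16%, limit read from the data, passing the limit was not always enough; inconclusive = exactly half of the replicate wells pass the set limit; inactive = fewer than half of replicates pass the limit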;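 also: 0% = DMSO wells and 100% = Ran loaded with GDP instead of GTP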
Runt-SMMHC FRET: blocks binding of human RUNX1 Runt domain to CBFb-SMMHC; Cerulean-Runt/Venus-CBFb-SMMHC FRET ratio 530/480, 1 h; actives 0.74% (n = 220,000); inhibition, % at 20 µM;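 active = mean inhibition across duplicate retests at 20 µM reaching about 50%, limit read from the data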;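 also: 0% = DMSO wells and 100% = wells with excess untagged CBFb-SMMHC; inhibitors lower the FRET ratio by blocking Runt binding to CBFb-SMMHC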
KLK7 zymogen act: activates the human kallikrein-7 zymogen | P49862 | purified proKLK7, EDANS-DABCYL substrate fluorescence; 100% is mature enzyme control, 0% vehicle | activation, % at 7 µM | actives 0.9% (n = 370,000) | AID 652039;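 active = activation above the mean of all tested compounds plus 3 SD, computed per campaign excluding outliers beyond control limits, cut at about 13% in these data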
Target sequence (P49862 whole entry, looked up): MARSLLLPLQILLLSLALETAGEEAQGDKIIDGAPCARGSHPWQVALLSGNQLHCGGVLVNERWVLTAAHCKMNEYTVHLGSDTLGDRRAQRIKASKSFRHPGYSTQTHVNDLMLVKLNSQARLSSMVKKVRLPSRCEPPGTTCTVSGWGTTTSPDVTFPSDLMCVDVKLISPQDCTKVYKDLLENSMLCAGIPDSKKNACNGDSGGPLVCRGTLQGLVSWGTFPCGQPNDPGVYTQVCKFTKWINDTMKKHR
Runt-CBFb FRET: Runt domain-CBFb interaction inhibition; Cerulean-Runt/Venus-CBFb FRET ratio 530/480, 1 h; inhibition, % at 20 µM; actives 0.46% (n = 220,000); Q01196+Q13951;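 active = inhibition over about 50% at 20 µM in the single-dose screen, limit read from the data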;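 also: 0% = DMSO wells and 100% = excess unlabeled CBFb competitor control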
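Assay system: Cerulean-tagged RUNX1 Runt domain (FRET donor) fusion protein / Amount: 100 nM each of Venus-CBFb and Cerulean-Runt domain / Medium: Tris buffer pH 7.5 with salts and BSA / Also added: Venus-CBFb 100 nM / Schedule: 1 h complex formation plus 1 h compound treatment, room temperature / Signal: FRET fluorescence / Read-out: loss of energy transfer signal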
* hit, by the source's call. Shown are actives, neighbours in structure and some others; about 2.9% of the full set was active somewhere.

What do the screens show for `COc1ccc(NC(=O)CN(C)C2CCCCC2)c([N+](=O)[O-])c1`?
Wee1 degr inh: 1.2; AI-2 QS modul: 16.5; RanGTP-Imp inh: -2.2; Runt-SMMHC FRET: -2.3; KLK7 zymogen act: -0.5; Runt-CBFb FRET: 0.1

How did CCc1c(C)c(C#N)c2nc3ccccc3n2c1NCC1CCCO1 (configuration not stated) do in these assays?
Wee1 degr inh: 0.1; AI-2 QS modul: 17.8; RanGTP-Imp inh: 7.2; Runt-SMMHC FRET: 65.2*; KLK7 zymogen act: 1.8; Runt-CBFb FRET: 34.8

Results for COCCNC(=O)C(C)N(c1ccc(OC)cc1)S(C)(=O)=O (configuration not stated) ?
Wee1 degr inh: 10.0*; AI-2 QS modul: 3.5; RanGTP-Imp inh: inconclusive; Runt-SMMHC FRET: -2.0; KLK7 zymogen act: -0.6; Runt-CBFb FRET: 0.6

How did Cc1ccc(NS(=O)(=O)c2cc(C(=O)N3CCN(C)CC3)ccc2C)cc1C do in these assays?
Wee1 degr inh: 8.9*; AI-2 QS modul: 2.1; RanGTP-Imp inh: -2.3; Runt-SMMHC FRET: -3.1; KLK7 zymogen act: 0.4; Runt-CBFb FRET: -1.8

How did COc1ccc2nc3ccccc3nc2c1N do in these assays?
Wee1 degr inh: 9.0*; RanGTP-Imp inh: 1.2; Runt-SMMHC FRET: -0.6; KLK7 zymogen act: 0.8; Runt-CBFb FRET: 19.7

What do the screens show for `NC(=O)c1ccc(NC(=O)COC(=O)c2c3c(nc4ccccc24)/C(=C\c2cccs2)CCC3)cc1`?
Wee1 degr inh: -1.5; AI-2 QS modul: 39.9; RanGTP-Imp inh: 16.3*; Runt-SMMHC FRET: -16.3; KLK7 zymogen act: 0.3; Runt-CBFb FRET: -20.7

How did COc1ccc(CN2CN3Cc4cc(OC)ccc4C3CS2(=O)=O)cc1 (configuration not stated) do in these assays?
KLK7 zymogen act: -1.1

What do the screens show for `O=C1CC(N(O)c2ccccc2)C(=O)N1Cc1ccccc1` (configuration not stated)?
Wee1 degr inh: 2.4; AI-2 QS modul: -2.4; RanGTP-Imp inh: -4.0; Runt-SMMHC FRET: 0.4; KLK7 zymogen act: 0.5; Runt-CBFb FRET: -1.5

How did O=C(N/N=C/c1c(O)n(Cc2ccccc2)c(=O)c2ccccc12)c1cccnc1 do in these assays?
Wee1 degr inh: 4.5; AI-2 QS modul: 19.4; RanGTP-Imp inh: -0.3; Runt-SMMHC FRET: 87.1*; KLK7 zymogen act: -1.7; Runt-CBFb FRET: 36.0

Results for N#Cc1cc2cc3c(cc2nc1N1CCCCC1)OCCO3 ?
Wee1 degr inh: -0.4; AI-2 QS modul: -7.1; RanGTP-Imp inh: 59.2*; Runt-SMMHC FRET: 107.3*; KLK7 zymogen act: -7.7; Runt-CBFb FRET: 34.4

Results for O=C(CN1C(=O)CSc2ccc(S(=O)(=O)N3CCOCC3)cc21)NCCCN1CCOCC1 ?
Wee1 degr inh: -1.4; AI-2 QS modul: 20.8; RanGTP-Imp inh: 151.4*; Runt-SMMHC FRET: -1.8; KLK7 zymogen act: -0.4; Runt-CBFb FRET: -0.8

Results for Cc1cc(C)nc(NC(=O)CSc2ccccn2)n1 ?
Wee1 degr inh: 16.9*; AI-2 QS modul: 3.8; RanGTP-Imp inh: 0.6; Runt-SMMHC FRET: -1.3; KLK7 zymogen act: 0.5; Runt-CBFb FRET: -1.1

How did CCn1c(=O)c2cc(C(=O)NCCC(C)C)sc2c2ccccc21 do in these assays?
AI-2 QS modul: 5.9; RanGTP-Imp inh: 1.3; KLK7 zymogen act: -2.2

How did O=C(/C=C/c1cccs1)NC(=S)NNC(=O)c1ccccc1O do in these assays?
Wee1 degr inh: -2.1; AI-2 QS modul: 59.5; RanGTP-Imp inh: -0.8; Runt-SMMHC FRET: -3.9; KLK7 zymogen act: -0.4; Runt-CBFb FRET: -1.6

What do the screens show for `COc1cc(-c2nnc(-c3cc(-c4ccccc4)nc4ccccc34)o2)cc(OC)c1OC`?
KLK7 zymogen act: -0.3

What do the screens show for `COc1ccc(CC(=O)NCc2ccc3c(c2)OCO3)cc1`?
Wee1 degr inh: 0.2; AI-2 QS modul: 27.4; RanGTP-Imp inh: 1.1; Runt-SMMHC FRET: -2.3; KLK7 zymogen act: -1.0; Runt-CBFb FRET: 4.0

What do the screens show for `CC(OC(=O)CC1CCCCC1)C(=O)Nc1ccc(F)cc1` (configuration not stated)?
AI-2 QS modul: 31.0; RanGTP-Imp inh: 1.3; KLK7 zymogen act: -0.4

What do the screens show for `N#Cc1c(-c2ccncc2)c2c([nH]c1=O)-c1ccccc1OC2`?
Wee1 degr inh: -2.3; AI-2 QS modul: -3.9; RanGTP-Imp inh: 55.9*; KLK7 zymogen act: 12.5; Runt-CBFb FRET: 11.1

How did CCOC(=O)N1CCN(S(=O)(=O)c2ccc(C(=O)Nc3sc4c(c3C(N)=O)CCN(CC)C4)cc2)CC1 do in these assays?
AI-2 QS modul: 22.8; RanGTP-Imp inh: 43.0*; KLK7 zymogen act: 0.7

What do the screens show for `O=c1cc(N2CCc3ccccc3C2)[nH]c(=O)n1Cc1ccc(F)cc1`?
Wee1 degr inh: -0.4; AI-2 QS modul: 23.1; RanGTP-Imp inh: 80.1*; Runt-SMMHC FRET: 16.1; KLK7 zymogen act: 0.0; Runt-CBFb FRET: 1.7

How did COc1cccc(CC2(CO)CCN(S(=O)(=O)N(C)C)CC2)c1 do in these assays?
Wee1 degr inh: 5.8; AI-2 QS modul: 48.8; RanGTP-Imp inh: 17.7*; Runt-SMMHC FRET: -5.0; KLK7 zymogen act: -0.4; Runt-CBFb FRET: -0.3

What do the screens show for `Clc1ccsc1-c1csc(-c2cccnc2)n1`?
Wee1 degr inh: -0.7; AI-2 QS modul: 5.5; RanGTP-Imp inh: 37.5*; Runt-SMMHC FRET: -3.7; KLK7 zymogen act: -0.1; Runt-CBFb FRET: -3.3

How did CCOC(=O)C(C#N)=C1CCN(Cc2ccccc2)CC1 do in these assays?
AI-2 QS modul: 12.7; RanGTP-Imp inh: 51.2*; KLK7 zymogen act: -0.3

What do the screens show for `COc1ccc(CC(=O)O/N=C(\N)Cc2ccc(OC)cc2)cc1`?
Wee1 degr inh: -1.4; AI-2 QS modul: -6.4; RanGTP-Imp inh: -1.4; Runt-SMMHC FRET: -3.5; KLK7 zymogen act: 1.1; Runt-CBFb FRET: -1.1

Results for O=C(O)CSc1nc2ccc(Br)cc2[nH]1 ?
KLK7 zymogen act: 0.0

How did CCN(CC)Cc1cc(Nc2c3ccccc3nc3c4ccccc4n(C)c23)cc(CN(CC)CC)c1O do in these assays?
KLK7 zymogen act: 23.4*

What do the screens show for `COc1ccc(Cc2noc(CN3CCN(Cc4csc(C)n4)CC3)n2)cc1OC`?
Wee1 degr inh: 6.3; AI-2 QS modul: 18.5; RanGTP-Imp inh: -1.4; Runt-SMMHC FRET: 1.2; KLK7 zymogen act: -0.8; Runt-CBFb FRET: 1.7

What do the screens show for `N#Cc1c(-c2ccncc2)c2c([nH]c1=S)CCCC2`?
Wee1 degr inh: -2.8; AI-2 QS modul: 2.5; RanGTP-Imp inh: 3.1; Runt-SMMHC FRET: 9.0; KLK7 zymogen act: 0.2; Runt-CBFb FRET: 10.3

What do the screens show for `COc1cccc(C(C)=C2SC(=S)NC2=O)c1`?
KLK7 zymogen act: -0.2

Compound activity: PubChem BioAssay, several laboratories
